# From PubChem BioAssay
# This is a sample that favours compounds with a hit; in the whole collection about 1.8% have one here.
# Fh CTSL1 inh = cathepsin L1 inhibition, PFM18AAP counter-screen; recombinant F. hepatica cathepsin L1, Z-Leu-Arg-MCA fluorescence; inhibition, % at 5.96 µM; 0.49% of 300,000 active; AID 1906;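 active = inhibition above the mean of all tested compounds plus 3 SD, set per screening campaign, cut at about 17% in these data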;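 note: 0% = plate median of test compound wells and 100% = 1 µM Z-Phe-Ala-diazomethylketone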
# GSTO1 counter = blocks human GSTO1 in RBBP9 counter-screen | recombinant GSTO1, activity-based probe fluorescence polarization | inhibition, % at 5.96 µM | 1.1% of 300,000 active | AID 1974;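 active = inhibition above the campaign mean inhibition plus 3 SD, cut at about 35% in these data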;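 note: 0% = GSTO1-1 with DMSO and 100% = wells lacking GSTO1-1 enzyme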
# Target sequence (P78417 whole entry, looked up): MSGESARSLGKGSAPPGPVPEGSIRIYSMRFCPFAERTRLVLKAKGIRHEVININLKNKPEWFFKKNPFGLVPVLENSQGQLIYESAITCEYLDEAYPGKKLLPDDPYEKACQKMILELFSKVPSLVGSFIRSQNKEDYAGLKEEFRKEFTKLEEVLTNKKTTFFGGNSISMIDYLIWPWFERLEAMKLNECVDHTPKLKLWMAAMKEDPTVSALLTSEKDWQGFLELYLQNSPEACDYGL
# PAD4 FP inh = blocks human protein arginine deiminase 4; Q9UM07; recombinant PAD4, RCA probe fluorescence polarization; inhibition, % at 6.36 µM; 0.41% of 330,000 active; AID 485272;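 active = percent inhibition above a cutoff equal to the mean of all tested compounds plus 3 SD, cut at about 15% in these data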;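 note: 0% = PAD4 with RCA probe and DMSO and 100% = probe without PAD4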
# TDP2 inh = blocks human TDP2 phosphodiesterase activity; AID 720702; recombinant TDP2, T5PNP hydrolysis, p-nitrophenol absorbance 415 nm; inhibition, % at 12.8 µM; O95551; 0.34% of 370,000 active;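 active = inhibition above the mean of all tested compounds plus 3 SD, set per campaign, cut at about 25% in these data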;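 note: 0% = DMSO with enzyme and 100% = buffer with substrate but no TDP2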
# Target sequence (O95551 whole entry, looked up): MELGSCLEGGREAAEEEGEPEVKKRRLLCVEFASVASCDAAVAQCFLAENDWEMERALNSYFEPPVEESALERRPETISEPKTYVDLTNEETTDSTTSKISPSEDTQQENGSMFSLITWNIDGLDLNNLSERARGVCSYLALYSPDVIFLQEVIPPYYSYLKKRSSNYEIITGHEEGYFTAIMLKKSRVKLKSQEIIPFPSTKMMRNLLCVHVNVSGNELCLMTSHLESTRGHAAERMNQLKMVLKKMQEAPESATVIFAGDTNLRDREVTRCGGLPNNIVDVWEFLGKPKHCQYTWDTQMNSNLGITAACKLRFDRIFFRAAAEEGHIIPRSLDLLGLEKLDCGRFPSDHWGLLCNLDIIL
#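 Incubation: 2 h at 37 °C; Test system: recombinant human TDP2; Quantity: enzyme 120 nM; Read-out basis: percent inhibition; Medium: 50 mM Tris-HCl pH 7.5 with Mg2+, KCl, DTT, BSA; Repeats: single replicate; Compound: 12.8 µM single point, 1% DMSO; Signal: epi absorbance; Reagent: 5 mM T5PNP chromogenic substrate; Benchmarks: no-enzyme high, DMSO-plus-enzyme low.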
# Apaf-1 inh = inhibitors of human Apaf-1 apoptosome; O14727; inhibition, % at 20 µM; 0.71% of 330,000 active; reconstituted apoptosome caspase-3 activity, DEVD-Rh110 fluorescence; AID 489030; active = inhibition of at least 40% at 20 µM;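 note: plate controls were DMSO wells for no effect and DEVD-CHO caspase inhibitor wells for full effect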
#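 Material: biochemical Apaf-1 apoptosome reconstitution. Medium: Hepes buffer, pH 7.5. Also added: cytochrome c activation, bis-DEVD rhodamine 110 substrate. Timing: 30 min compound preincubation, 50 min activation, room temperature. Measured by: rhodamine 110 fluorescence at Ex 480/Em 540 nm.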
# GSTO1 confirm = GSTO1 (human) inhibition, confirmation | shares compounds with GSTO1 counter | 54% of 2,400 active | AID 2176 | recombinant GSTO1, probe fluorescence polarization | inhibition, % at 5.96 µM;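 active = inhibition above the primary screen's cutoff, its mean inhibition plus 3 SD, cut at about 35% in these data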;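 note: loss of polarization as inhibitors block binding of rhodamine sulfonate ester activity probe; 0% = GSTO1 with DMSO and 100% = wells lacking GSTO1 enzyme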
# GSTO1 recomb ABPP = GSTO1 (human) inhibition by gel ABPP; 30% of 130 active; inhibition, % at 1 µM; shares compounds with GSTO1 counter; recombinant GSTO1, gel ABPP SE-Rh probe fluorescence;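 active = inhibition of the enzyme GSTO1 above about 75%, limit read from the data; inactive = inhibition below that limit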
# * marks the source's active call; other numbers are inactive results; · = not tested or not shown.
SMILES,Fh CTSL1 inh,GSTO1 counter,PAD4 FP inh,TDP2 inh,Apaf-1 inh,GSTO1 confirm,others
COC(CN(C(=O)CCl)C(C(=O)NC1CCCCC1)c1ccc(C)cc1)OC (stereo not given),78*,93*,2,-3,·,91*,GSTO1 recomb ABPP=61
Cc1noc(C)c1S(=O)(=O)N1CCCc2nc(-c3ccccc3)ccc21,·,·,·,0,·,·,
Oc1ccc2ccccc2c1/C=N/Nc1ccccc1,-1,32,11,-16,13,·,
COc1ccccc1CNC(=O)N(CCc1c(C)[nH]c2ccccc12)Cc1cccs1,·,·,·,4,·,·,
CC(C)(C)N=C1SCC(C)(/C=N/O)S1 (stereo not given),-3,42*,1,7,0,9,
O=C(NCC1COCCO1)C1CCN(S(=O)(=O)c2ccc(Br)s2)CC1 (stereo not given),·,·,·,12,·,·,
C/C(=N\NC(=O)c1cccc(F)c1)c1ccc(NC(=O)Cc2ccccc2)cc1,·,·,·,7,-5,·,
Clc1ss/c(=N\c2ccccn2)c1Cl,6,61*,-3,-1,21,45*,
COC(=O)[C@]12C[C@H](CC(=O)NCc3cccc(C(F)(F)F)c3)C(=O)N(Cc3cccc4ccccc34)C1=C[C@H](C1CCCC1)O[C@@H]2C,·,·,·,4,·,·,
COc1ccc(OCC(=O)Nc2ccc3c(c2)nc(CCN2CCCCC2)n3C)cc1,0,0,-3,12,15,·,
COc1ccc(S(=O)(=O)N2CCCCC2)cc1NC(=O)CN1CCN(C(C)=O)CC1,4,9,-3,-1,4,·,
CC(C)(C)OC(=O)N[C@@H](COCc1ccccc1)C(=O)N[C@@H](CO)[C@H](O)[C@@H]1C[C@@H]1C(=O)NC1CC1,-3,-1,3,-3,2,·,
CC(NC(=O)c1cccs1)c1ccccc1 (stereo not given),-2,63*,1,-9,-12,5,
Cc1cc(C)c(NC(=O)CN2C(=O)NC3(CCCCC3)C2=O)c(Cl)c1,-5,54*,0,·,10,33,
COC(=O)CCC(=O)OC1(C)C(=O)C=C2C=C(C3CC3)N(c3cccc(C#N)c3)C=C2C1=O (stereo not given),-3,58*,-11,7,24,8,
CC(=O)N1CCN(c2ccc(N3CCN(Cc4ccccc4)[C@H](C)C3)c(C)c2)[C@H](C)C1,·,·,·,-1,·,·,
CN(Cc1ccc(Cl)s1)C(=O)CCl,16,92*,3,-9,-18,104*,GSTO1 recomb ABPP=70
COC(=O)CSc1nnc(-c2n[nH]c3c2CCC3)n1N,·,·,·,8,·,·,
C=CCN1[C@H](C)COc2cc(F)ccc2S1(=O)=O,·,·,·,1,·,·,
COc1ccc(O)c(C(=O)C2c3ccccc3C(=O)N2c2ccc(C)cc2)c1 (stereo not given),-3,62*,-4,-11,26,1,
COc1cc(C)c(C(=O)Oc2cc(C)c(C(=O)O)c(O)c2)c(O)c1,-1,8,1,8,5,·,
c1ccc(CSc2nc3ccccc3[nH]2)cc1,2,6,-7,-1,-1,·,
O=[N+]([O-])c1ccccc1S(=O)(=O)N(CC1CO1)c1ccccc1 (stereo not given),2,98*,-1,-1,7,100*,GSTO1 recomb ABPP=56
CCN(CC(=O)NC(C)(C)C)C(=O)CCl,20*,67*,-3,-5,-2,86*,GSTO1 recomb ABPP=11
CCOC(=O)NC1(NCC(C)C)Oc2ccccc2O1,1,48*,1,-10,4,3,
SMILES,Fh CTSL1 inh,GSTO1 counter,PAD4 FP inh,TDP2 inh,Apaf-1 inh,GSTO1 confirm,others
COc1cccc(C(O)c2cnc(C(C)C)n2C)c1OC (stereo not given),-4,4,-2,8,-25,·,
Cc1cc(NC(=O)CSc2nc(CCC3CCCC3)nc3ccccc23)no1,2,-6,1,3,10,·,
O=C(Cc1ccsc1)NNC(=O)c1ccccc1O,2,38*,8,1,0,6,
Cc1ccccc1C1CCC2(CC1)CCN(CC[C@@H](O)c1ccccc1)C2=O (stereo not given in full),·,·,·,-13,·,·,
O=C1N=C(N2CCOCC2)S/C1=C/c1cc2c(cc1[N+](=O)[O-])OCO2,8,64*,-12,-15,4,48*,
O=[N+]([O-])c1ccc(O)c(C=Nc2ccc3oc(Cc4ccc(Cl)cc4)nc3c2)c1,2,41*,-9,·,-3,-1,
COc1cc(OC)c2c(C)cc(=O)oc2c1C(CCN1CCOCC1)c1ccc2c(c1)OCO2 (stereo not given),4,0,-4,8,35,·,
COc1ccc(C2c3c(-c4ccccc4O)n[nH]c3C(=O)N2CCc2ccc(OC)c(OC)c2)cc1 (stereo not given),1,-3,-8,-6,26,·,
CCOC(=O)c1c(NC(=O)C2CCCCC2C(=O)O)sc2c1CCCCC2 (stereo not given),3,54*,1,10,5,47*,
COC(=O)C1CN(Cc2cn(Cc3ccc(F)cc3)nn2)CCS(=O)(=O)N1Cc1ccccc1 (stereo not given),·,·,·,1,·,·,
CCNC(=O)COC(=O)c1cc(-c2ccco2)nc2ccccc12,-4,41*,3,2,-20,8,
S=C(Nc1ccc(Cl)c(Cl)c1)Nc1nnc(-c2ccncc2)s1,·,·,·,-17,·,·,
CCOC(=O)c1c(NC(=O)CCl)sc(CN(C)C)c1-c1ccccc1,22*,77*,6,-4,-2,91*,
COc1ccccc1N(O)C1CC(=O)N(c2ccc(F)cc2)C1=O (stereo not given),1,57*,-20,10,4,3,
O=C1C(NS(=O)(=O)c2ccc(Br)cc2)=C(N2CCCCC2)C(=O)c2ccccc21,-1,42*,-15,-8,36,12,
Oc1[nH]c2c(Cl)cc(Cl)cc2c1N=NC(=S)NCC1CCCO1 (stereo not given),2,51*,-3,-8,2,7,
CC1CC(C)(C)Nc2ccc(OC(=O)c3ccco3)cc21 (stereo not given),-16,43*,0,0,12,5,
S=C(NCCNC(=S)Nc1ccccc1)Nc1ccccc1,-1,8,3,-3,9,·,
Cc1ccc(N(Cc2cc(=O)[nH]c3ccccc23)C(=O)CCl)c(C)c1,-2,64*,4,-8,8,75*,GSTO1 recomb ABPP=27
COc1cc(Sc2ccc(C)cc2)c(OC)cc1N,2,47*,-19,-3,18,7,
CCC12OC(=N)C(C#N)(C1C)C(C#N)(C#N)C(c1ccccc1)O2 (stereo not given),-1,0,3,-12,1,·,
COc1ccc(C(C(=O)NC2CCCCC2)N(C(=O)CCl)c2cccc(Cl)c2)cc1 (stereo not given),3,81*,4,-3,·,90*,GSTO1 recomb ABPP=83*
COc1cccc(/C=N/NC(=O)NC2CCCCC2)c1O,-2,38*,-3,-25,0,6,
